# Experimental data published in PubChem BioAssay AID623885 (Vanderbilt Specialized Chemistry Center, 2012).
# Activity calls are given as the source filed them.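 Rule for the calls: active = mean half-maximal effective concentration under 30 µM; inactive = the rest.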
# Molecular target: Metabotropic glutamate receptor 3 (Rattus norvegicus) (UniProt P31422)
# Test: rat mGlu3 negative modulators or antagonists, dose response, thallium flux, HEK/GIRK cells (AID 623885)
# Settings: HEK293 GIRK rat mGlu3, thallium flux fluorescence
# Summary of the method: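 System: HEK cells stably co-expressing GIRK channels, M4 muscarinic receptor, rat mGlu3 / Medium: HEPES-buffered HBSS / Incubation: dye loading 1 h room temperature, compounds ~2.5 min / Measured by: thallium influx through GIRK, FluoZin-2 AM fluorescence / Probe or stimulus: thallium buffer ± agonist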
# Sequence of Metabotropic glutamate receptor 3 (Rattus norvegicus) (P31422 whole entry, looked up): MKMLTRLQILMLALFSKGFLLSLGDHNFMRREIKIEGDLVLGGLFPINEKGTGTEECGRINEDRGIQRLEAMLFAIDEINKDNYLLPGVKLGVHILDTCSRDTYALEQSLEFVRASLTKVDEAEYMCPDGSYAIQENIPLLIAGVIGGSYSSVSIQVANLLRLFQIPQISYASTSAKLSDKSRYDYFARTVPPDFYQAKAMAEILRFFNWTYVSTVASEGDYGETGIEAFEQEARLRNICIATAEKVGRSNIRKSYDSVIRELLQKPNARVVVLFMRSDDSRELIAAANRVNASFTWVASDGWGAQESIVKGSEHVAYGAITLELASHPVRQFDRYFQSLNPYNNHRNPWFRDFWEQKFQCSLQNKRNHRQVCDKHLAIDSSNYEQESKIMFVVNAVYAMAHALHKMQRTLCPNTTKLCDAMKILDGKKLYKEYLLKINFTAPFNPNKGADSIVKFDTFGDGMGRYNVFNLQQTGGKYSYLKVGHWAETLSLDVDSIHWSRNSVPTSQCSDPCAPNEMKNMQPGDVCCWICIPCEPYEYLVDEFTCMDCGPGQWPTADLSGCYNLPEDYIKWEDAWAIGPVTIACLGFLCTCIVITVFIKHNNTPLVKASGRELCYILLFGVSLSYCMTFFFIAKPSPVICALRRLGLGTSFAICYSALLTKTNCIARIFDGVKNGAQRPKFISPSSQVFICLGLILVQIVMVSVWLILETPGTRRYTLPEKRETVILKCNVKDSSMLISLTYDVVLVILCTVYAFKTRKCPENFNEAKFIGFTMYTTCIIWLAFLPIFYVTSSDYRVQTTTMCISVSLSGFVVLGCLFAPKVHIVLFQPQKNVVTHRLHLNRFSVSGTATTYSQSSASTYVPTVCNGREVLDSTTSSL
row,SMILES,IC50 [nM]
1,COc1ccc(C#Cc2ccc(C(=O)N3CCC[C@@H](CO)C3)cc2)cc1,1480

# Same assay, conditions: HEK293 GIRK rat mGlu3, thallium flux fluorescence; at 30 µM (top of the series)
row,SMILES,percent of glutamate max response
1,O=C(c1ccc(C#Cc2cccc3ccccc23)cc1)N1CCC(O)CC1,32.7
2,COc1ccc(C#Cc2ccc(C(=O)N3CCC[C@@H](CO)C3)cc2)cc1,-0.47
3,COc1ccc(C#Cc2ccc(C(=O)NC(C)(C)CO)cc2)cc1,162
4,O=C(c1ccc(I)cc1)N1CCC(O)CC1,inactive
5,O=C(c1ccc(C#CC2=CCCCC2)cc1)N1CCC(O)CC1,46.1
6,COc1ccc(C#Cc2ccc(C(=O)N3CCCC(O)C3)cc2)cc1 (stereo not given),-1.25
7,CC(C)(C)c1ccc(C#Cc2ccc(C(=O)N3CCC(O)CC3)cc2)cc1,inactive
8,COc1ccc(C#Cc2ccc(C(=O)N3CCC(C#N)(c4ccccc4)CC3)cc2)cc1,inactive
9,COc1ccccc1C#Cc1ccc(C(=O)N2CCC(O)CC2)cc1,inactive
10,COc1ccc(C#Cc2ccc(C(=O)N3CCCCC3CO)cc2)cc1 (stereo not given),55.9
11,O=C(c1ccc(C#CC2CC2)cc1)N1CCC(O)CC1,inactive
12,N#Cc1ccc(C#Cc2ccc(C(=O)N3CCC(O)CC3)cc2)cc1,17.5
13,COc1ccc(C#Cc2ccc(C(=O)NCCCCO)cc2)cc1,inactive
14,COc1ccc(C#Cc2ccc(C(=O)NCCC3=CCCCC3)cc2)cc1,inactive
15,O=C(c1ccc(C#CCOc2ccccc2)cc1)N1CCC(O)CC1,37.7
16,O=C(c1ccc(C#CCN2N=NCc3ccccc32)cc1)N1CCC(O)CC1,inactive
17,COc1ccc(C#Cc2ccc(C(=O)NC(C)C)cc2)cc1,inactive

row,SMILES,percent of glutamate max response
1,O=C(c1ccc(C#CCc2ccccc2)cc1)N1CCC(O)CC1,42.2
2,COc1ccc(C#Cc2ccc(C(=O)NCc3ccc(C(C)(C)C)cc3)cc2)cc1,inactive
3,CC(C)CC#Cc1ccc(C(=O)N2CCC(O)CC2)cc1,inactive
4,O=C(c1ccc(C#CCC2CCCC2)cc1)N1CCC(O)CC1,34
5,CCc1ccc(C#Cc2ccc(C(=O)N3CCC(O)CC3)cc2)cc1,62
6,COc1ccc(C#Cc2cccc(C(=O)N3CCC(O)CC3)c2)cc1,13.9
7,N#CCCCC#Cc1ccc(C(=O)N2CCC(O)CC2)cc1,inactive
8,COc1ccc(C#Cc2ccc(C(=O)N3CCC[C@H](C(=O)O)C3)cc2)cc1,0.55
9,O=C(c1ccc(C#Cc2ccccc2)cc1)N1CCC(O)CC1,11.6
10,COc1ccc(C#Cc2ccc(C(=O)N3CCC(C)(O)CC3)cc2)cc1,5.42
11,COc1ccc(C#Cc2ccc(C(=O)N3CCC3)cc2)cc1,31.5
12,O=C(c1ccc(C#CC2(O)CCCC2)cc1)N1CCC(O)CC1,inactive
13,O=C(CN1CCc2cc(C#Cc3ccccc3)ccc2C1=O)NCCN1CCCCC1,3.68
14,O=C(c1ccc(C#CC2CCCC2)cc1)N1CCC(O)CC1,inactive
15,COc1ccc(C#Cc2ccc(C(=O)N3CCN(c4ccccc4)CC3)cc2)cc1,inactive
16,COc1cccc(C#Cc2ccc(C(=O)N3CCC(O)CC3)cc2)c1,inactive
17,COc1ccc(C#Cc2ccc(C(=O)N3C[C@H]4C[C@@H]3CN4C(=O)OC(C)(C)C)cc2)cc1,inactive
